{"source": "EPA's CvTdb concentration-time database", "key": {"[1]": {"tested_on": "Rat", "assay": "concentration in plasma after dosing", "settings": "2 h; dosed: Wyeth-14643; 2.0 mg/kg; iv; Male; Sprague-Dawley"}, "[2]": {"tested_on": "Rat", "assay": "concentration in plasma after dosing", "settings": "1 h; dosed: Wyeth-14643; 1.0 mg/kg; oral; Male; Sprague-Dawley"}, "[3]": {"tested_on": "Rat", "assay": "concentration in plasma after dosing", "settings": "0.5 h; dosed: Wyeth-14643; 1.0 mg/kg; oral; Male; Sprague-Dawley"}, "[4]": {"tested_on": "Rat", "assay": "concentration in liver after dosing", "settings": "1 h; dosed: Bis 2-Chloroethoxy Methane; 20 mg/kg; iv; Female; F344"}, "[5]": {"tested_on": "Rat", "assay": "concentration in heart after dosing", "settings": "3 h; dosed: Bis 2-Chloroethoxy Methane; 20 mg/kg; iv; Male; F344"}, "[6]": {"tested_on": "Rat", "assay": "concentration in liver after dosing", "settings": "10 min; dosed: Bis 2-Chloroethoxy Methane; 20 mg/kg; iv; Male; F344"}, "[7]": {"tested_on": "Rat", "assay": "concentration in liver after dosing", "settings": "20 min; dosed: Bis 2-Chloroethoxy Methane; 20 mg/kg; iv; Female; F344"}, "[8]": {"tested_on": "Rat", "assay": "concentration in liver after dosing", "settings": "3 h; dosed: Bis 2-Chloroethoxy Methane; 20 mg/kg; iv; Male; F344"}, "[9]": {"tested_on": "Rat", "assay": "concentration in plasma after dosing", "settings": "20 min; dosed: Bis 2-Chloroethoxy Methane; 20 mg/kg; iv; Male; F344"}, "[10]": {"tested_on": "Rat", "assay": "concentration in plasma after dosing", "settings": "4 h; dosed: Bis 2-Chloroethoxy Methane; 40 mg/kg; iv; Male; Harlan Sprague Dawley"}, "[11]": {"tested_on": "Rat", "assay": "concentration in plasma after dosing", "settings": "4 h; dosed: Bis 2-Chloroethoxy Methane; 40 mg/kg; iv; Male; Harlan Sprague Dawley", "remark": "listed apart in the source"}, "[12]": {"tested_on": "Rat", "assay": "concentration in thymus after dosing", "settings": "10 min; dosed: Bis 2-Chloroethoxy Methane; 20 mg/kg; iv; Male; F344"}, "[13]": {"tested_on": "Rat", "assay": "concentration in plasma after dosing", "settings": "5 h; dosed: Bis 2-Chloroethoxy Methane; 20 mg/kg; iv; Male; F344"}, "[14]": {"tested_on": "Rat", "assay": "concentration in plasma after dosing", "settings": "10 min; dosed: Bis 2-Chloroethoxy Methane; 20 mg/kg; iv; Female; F344"}, "[15]": {"tested_on": "Rat", "assay": "concentration in thymus after dosing", "settings": "6 h; dosed: Bis 2-Chloroethoxy Methane; 20 mg/kg; iv; Female; F344"}, "[16]": {"tested_on": "Rat", "assay": "concentration in plasma after dosing", "settings": "dosed: Bis 2-Chloroethoxy Methane, 40 mg/kg, iv, Male, Harlan Sprague Dawley"}, "[17]": {"tested_on": "Rat", "assay": "concentration in plasma after dosing", "settings": "3 h; dosed: Bis 2-Chloroethoxy Methane; 20 mg/kg; iv; Female; F344"}, "[18]": {"tested_on": "Rat", "assay": "concentration in brain after dosing", "settings": "3 h; dosed: Fluorotelomer alcohol 8+2; 80 mg/kg; oral; Female; Harlan Sprague Dawley"}, "[19]": {"tested_on": "Rat", "assay": "concentration in brain after dosing", "settings": "1 h; dosed: Fluorotelomer alcohol 8+2; 80 mg/kg; oral; Female; Harlan Sprague Dawley"}, "[20]": {"tested_on": "Rat", "assay": "concentration in kidney after dosing", "settings": "1 h; dosed: Fluorotelomer alcohol 8+2; 24 mg/kg; oral; Male; Harlan Sprague Dawley"}, "[21]": {"tested_on": "Rat", "assay": "concentration in plasma after dosing", "settings": "10 min; dosed: Di-n-butyl phthalate; 50 mg/kg; oral; Male; Sprague-Dawley"}, "[22]": {"tested_on": "Rat", "assay": "concentration in plasma after dosing", "settings": "3 h; dosed: Di-n-butyl phthalate; 50 mg/kg; oral; Male; Sprague-Dawley"}, "[23]": {"tested_on": "Rat", "assay": "concentration in plasma after dosing", "settings": "20 min; dosed: Di-n-butyl phthalate; 50 mg/kg; oral; Male; Sprague-Dawley"}, "[24]": {"tested_on": "Rat", "assay": "concentration in plasma after dosing", "settings": "20 h; dosed: Di-n-butyl phthalate; 100 mg/kg; oral; Male; Sprague-Dawley"}, "[25]": {"tested_on": "Rat", "assay": "concentration in plasma after dosing", "settings": "20 min; dosed: Di-n-butyl phthalate; 20 mg/kg; iv; Male; Sprague-Dawley"}, "[26]": {"tested_on": "Rat", "assay": "concentration in plasma after dosing", "settings": "15 h; dosed: Di-n-butyl phthalate; 100 mg/kg; oral; Male; Sprague-Dawley"}, "[27]": {"tested_on": "Rat", "assay": "concentration in liver after dosing", "settings": "24 h; dosed: Perfluorodecanoic acid; 10 mg/kg; oral; Female; Harlan Sprague Dawley"}, "[28]": {"tested_on": "Rat", "assay": "concentration in plasma after dosing", "settings": "dosed: Perfluorodecanoic acid, 2 mg/kg, iv, Male, F344"}, "[29]": {"tested_on": "Rat", "assay": "concentration in heart after dosing", "settings": "3 h; dosed: Thiodiglycolic Acid; 20 mg/kg; iv; Male; Harlan Sprague Dawley"}, "[30]": {"tested_on": "Rat", "assay": "concentration in liver after dosing", "settings": "4 h; dosed: Thiodiglycolic Acid; 20 mg/kg; iv; Male; Harlan Sprague Dawley"}, "[31]": {"tested_on": "Rat", "assay": "concentration in liver after dosing", "settings": "20 min; dosed: Thiodiglycolic Acid; 20 mg/kg; iv; Female; F344"}, "[32]": {"tested_on": "Rat", "assay": "concentration in thymus after dosing", "settings": "2 h; dosed: Thiodiglycolic Acid; 20 mg/kg; iv; Male; Harlan Sprague Dawley"}, "[33]": {"tested_on": "Rat", "assay": "concentration in thymus after dosing", "settings": "4 h; dosed: Thiodiglycolic Acid; 20 mg/kg; iv; Male; Harlan Sprague Dawley"}, "[34]": {"tested_on": "Rat", "assay": "concentration in thymus after dosing", "settings": "4 h; dosed: Thiodiglycolic Acid; 20 mg/kg; iv; Female; Harlan Sprague Dawley"}, "[35]": {"tested_on": "Rat", "assay": "concentration in plasma after dosing", "settings": "dosed: dichloroacetic acid, 40 mg/kg, oral, Female, Harlan Sprague Dawley"}, "[36]": {"tested_on": "Rat", "assay": "concentration in plasma after dosing", "settings": "40 min; dosed: dichloroacetic acid; 100 mg/kg; oral; Male; F344"}, "[37]": {"tested_on": "human", "settings": "dosed: tetrachloroethylene, 144 ppm, inhalation, duration: 4 hr, male", "in_short": "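Points were largely digitised from plot screenshots with WebPlotDigitizer or otherwise copied from tables, and they remain in the units each source reported. They come from published in vivo toxicokinetic studies and two structured collections. Sampling and analytical methods follow each source and were often not reported.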"}}, "data": [{"compound": "Cc1cccc(Nc2cc(Cl)nc(SCC(=O)O)n2)c1C", "values": [{"measurement": "concentration in plasma", "setting": "[1]", "result": 870, "unit": "ng/mL"}, {"measurement": "concentration in plasma", "setting": "[2]", "result": 828, "unit": "ng/mL"}, {"measurement": "concentration in plasma", "setting": "[3]", "result": 1210, "unit": "ng/mL"}]}, {"compound": "ClCCOCOCCCl", "note": "[Bis 2-Chloroethoxy Methane]", "values": [{"measurement": "concentration in liver", "setting": "[4]", "result": 343, "unit": "ng/g"}, {"measurement": "concentration in heart", "setting": "[5]", "result": 116, "unit": "ng/g"}, {"measurement": "concentration in liver", "setting": "[6]", "result": 2500, "unit": "ng/g"}, {"measurement": "concentration in liver", "setting": "[7]", "result": 1090, "unit": "ng/g"}, {"measurement": "concentration in liver", "setting": "[8]", "result": 104, "unit": "ng/g"}, {"measurement": "concentration in plasma", "setting": "[9]", "result": 5580, "unit": "ng/mL"}, {"measurement": "concentration in plasma", "setting": "[10]", "result": 238, "unit": "ng/mL"}, {"measurement": "concentration in plasma", "setting": "[11]", "result": 162, "unit": "ng/mL"}, {"measurement": "concentration in thymus", "setting": "[12]", "result": 45200, "unit": "ng/g"}, {"measurement": "concentration in plasma", "setting": "[13]", "result": 36.5, "unit": "ng/mL"}, {"measurement": "concentration in plasma", "setting": "[14]", "result": 9470, "unit": "ng/mL"}, {"measurement": "concentration in thymus", "setting": "[15]", "result": 32.1, "unit": "ng/g"}, {"measurement": "concentration in plasma", "setting": "[16]; 10 min", "result": 22300, "unit": "ng/mL"}, {"measurement": "concentration in plasma", "setting": "[16]; 5.333 h", "result": 72.8, "unit": "ng/mL"}, {"measurement": "concentration in plasma", "setting": "[17]", "result": 65.2, "unit": "ng/mL"}]}, {"compound": "OCCC(F)(F)C(F)(F)C(F)(F)C(F)(F)C(F)(F)C(F)(F)C(F)(F)C(F)(F)F", "note": "[Fluorotelomer alcohol 8+2]", "values": [{"measurement": "concentration in brain", "setting": "[18]", "result": 9550, "unit": "ng/g"}, {"measurement": "concentration in brain", "setting": "[19]", "result": 4990, "unit": "ng/g"}, {"measurement": "concentration in kidney", "setting": "[20]", "result": 1520, "unit": "ng/g"}]}, {"compound": "CCCCOC(=O)c1ccccc1C(=O)O", "note": "[Mono-n-butyl phthalate]", "values": [{"measurement": "concentration in plasma", "setting": "[21]", "result": 8110, "unit": "ng/mL"}, {"measurement": "concentration in plasma", "setting": "[22]", "result": 1180, "unit": "ng/mL"}, {"measurement": "concentration in plasma", "setting": "[23]", "result": 32400, "unit": "ng/mL"}, {"measurement": "concentration in plasma", "setting": "[24]", "result": 414, "unit": "ng/mL"}, {"measurement": "concentration in plasma", "setting": "[25]", "result": 21300, "unit": "ng/mL"}, {"measurement": "concentration in plasma", "setting": "[26]", "result": 900, "unit": "ng/mL"}]}, {"compound": "O=C(O)C(F)(F)C(F)(F)C(F)(F)C(F)(F)C(F)(F)C(F)(F)C(F)(F)C(F)(F)C(F)(F)F", "note": "[Perfluorodecanoic acid]", "values": [{"measurement": "concentration in liver", "setting": "[27]", "result": 139000, "unit": "ng/g"}, {"measurement": "concentration in plasma", "setting": "[28]; 1 h", "result": 6520, "unit": "ng/mL"}, {"measurement": "concentration in plasma", "setting": "[28]; 528 h", "result": 4120, "unit": "ng/mL"}, {"measurement": "concentration in plasma", "setting": "[28]; 3360 h", "result": 71.5, "unit": "ng/mL"}]}, {"compound": "O=C(O)CSCC(=O)O", "note": "[Thiodiglycolic Acid]", "values": [{"measurement": "concentration in heart", "setting": "[29]", "result": 1040, "unit": "ng/g"}, {"measurement": "concentration in liver", "setting": "[30]", "result": 43400, "unit": "ng/g"}, {"measurement": "concentration in liver", "setting": "[31]", "result": 174000, "unit": "ng/g"}, {"measurement": "concentration in thymus", "setting": "[32]", "result": 2260, "unit": "ng/g"}, {"measurement": "concentration in thymus", "setting": "[33]", "result": 904, "unit": "ng/g"}, {"measurement": "concentration in thymus", "setting": "[34]", "result": 637, "unit": "ng/g"}]}, {"compound": "O=C(O)C(Cl)Cl", "note": "[dichloroacetic acid]", "values": [{"measurement": "concentration in plasma", "setting": "[35]; 20 min", "result": 8110, "unit": "ng/mL"}, {"measurement": "concentration in plasma", "setting": "[35]; 2 h", "result": 2680, "unit": "ng/mL"}, {"measurement": "concentration in plasma", "setting": "[36]", "result": 39400, "unit": "ng/mL"}]}, {"compound": "O=C(O)C(Cl)(Cl)Cl", "note": "[trichloroacetic acid]", "values": [{"measurement": "amount in urine after dosing", "setting": "[37]; 22 h", "result": 6.91, "unit": "mg"}, {"measurement": "amount in urine after dosing", "setting": "[37]; 46 h", "result": 2.33, "unit": "mg"}, {"measurement": "amount in urine after dosing", "setting": "[37]; 70 h", "result": 2.17, "unit": "mg"}]}]}
